Screening results as filed in PubChem.
Kir21 block = inhibitors of mouse Kir2.1 inward-rectifier potassium channel; P35561; HEK293-Kir2.1, FluxOR thallium flux fluorescence; active compounds read low; B-score at 10 µM; actives 0.85% (n = 310,000); AID 1672;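 active = fluorescence ratio B-score at or below minus 3 SD of library scores, with starting-brightness B-score within 2 SD, cut at about -4.2 in these data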;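 note: channel flux triggered by added potassium and thallium sulfate stimulus; B-score of peak minus minimum fluorescence over baseline after thallium stimulus; more negative B-score means stronger Kir2.1 block with less thallium influx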
Target sequence (P35561 whole entry, looked up): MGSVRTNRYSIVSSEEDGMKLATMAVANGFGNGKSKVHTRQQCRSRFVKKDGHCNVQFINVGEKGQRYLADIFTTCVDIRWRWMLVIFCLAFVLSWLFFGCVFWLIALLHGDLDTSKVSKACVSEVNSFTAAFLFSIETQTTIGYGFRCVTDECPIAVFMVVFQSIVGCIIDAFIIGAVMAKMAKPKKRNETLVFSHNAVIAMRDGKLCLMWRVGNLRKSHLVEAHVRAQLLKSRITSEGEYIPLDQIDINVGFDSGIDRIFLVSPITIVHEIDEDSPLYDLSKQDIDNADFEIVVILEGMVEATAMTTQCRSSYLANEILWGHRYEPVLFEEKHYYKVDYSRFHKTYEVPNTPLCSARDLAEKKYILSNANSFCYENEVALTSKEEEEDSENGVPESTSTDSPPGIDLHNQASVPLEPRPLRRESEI
KCNK3 block = human KCNK3 channel inhibition, primary screen; O14649; CHO-KCNK3 thallium flux, FluxOR fluorescence; active compounds read low; B-score at 10 µM; actives 0.84% (n = 340,000);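 active = B-score under library mean minus 4 SD, starting fluorescence ratio at most library mean plus 5 SD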;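 note: more negative B-score means stronger inhibition of thallium flux through KCNK3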
hERG rescue = compounds protecting human hERG from proarrhythmic drug block | CHO-hERG, FluxOR thallium flux, dofetilide IC70 present | activation (rescue from dofetilide block), less the hit threshold, % at 10 µM | actives 0.51% (n = 310,000);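 active = activation above the mean of controls blocked by dofetilide plus 5 SD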;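 note: thallium influx through hERG after potassium depolarization seen as dye fluorescence rise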
KCNK9 inh = inhibitors of human KCNK9 two-pore domain potassium channel | actives 1.2% (n = 310,000) | Q9NPC2 | B-score at 10 µM | HEK293 KCNK9, FluxOR thallium flux fluorescence; active compounds read low;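 active = ratio B-score over 3 SD below the library mean, with starting fluorescence within 5 SD of its mean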;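 note: negative B-score means less thallium flux so channel inhibition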
KCNQ1 pot = potentiators or activators of human KCNQ1 potassium channel. P51787. CHO-K1 KCNQ1, thallium flux FluxOR fluorescence; active compounds read high. AID 2648. B-score at 10 µM. actives 0.35% (n = 310,000);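 active = fluorescence ratio B-score, a plate-corrected score, at least three library SD, with initial intensity B-score within 5 SD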
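Assay system: CHO-K1 cells stably expressing KCNQ1; Medium: assay buffer with matched DMSO; Also added: K+/Tl+ depolarizing stimulus; Dosing: single dose; Timing: dye 90 min, compound 20 min, room temperature; Measured by: kinetic FluxOR thallium fluorescence, 10-s 1-Hz baseline, 110-s post-stimulus read; Read-out: peak-minus-minimum fluorescence over initial fluorescence, negative-control normalized, B-scored.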
KCNQ1 inh = inhibitors of human KCNQ1 potassium channel; CHO-K1 KCNQ1, FluxOR thallium flux fluorescence; active compounds read high; actives 1.3% (n = 310,000); P51787; B-score at 10 µM; AID 2642;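 active = compounds whose thallium flux B-score, printed positive for inhibition, exceeds three library SD while starting fluorescence stays within three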;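 note: channel opened by potassium depolarization with thallium stimulus after 20 min compound exposure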
KCNK3 confirm = confirmation of human KCNK3 two-pore domain potassium channel inhibitors | actives 99% (n = 2,400) | shares compounds with KCNK3 block | CHO-KCNK3 thallium flux, FluxOR fluorescence; 0% buffer, 100% carvedilol maximal block | ratio percent of control, % at 10 µM;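 active = ratio percent of control, averaged over triplicates, above buffer control mean plus 5 SD, cut at about 64% in these data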;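 note: ratio is the fluorescence rise from min to max over baseline after thallium stimulus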
KCNK3 noninduced = KCNK3 inhibitor counter-screen hit in non-induced cells; shares compounds with KCNK3 block; thallium flux ratio (lower = more inhibition) at 10 µM; non-induced KCNK3 parental cells, FluxOR thallium flux; active compounds read low; actives 40% (n = 2,400);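 active = thallium flux ratio, averaged over three wells, more than 5 SD below the buffer control mean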;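 note: host cells are CHO cells without KCNK3 induction; ratio is peak minus trough fluorescence over baseline then normalized to buffer controls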
The depositor's hits bear a star. Rows were chosen to be rich in hits. Some 3.7% of all compounds tested hit in one or more screens of this group.

How did CC(=O)Nc1ccc(S(=O)(=O)N2CCC(C(=O)NCc3cccnc3)CC2)cc1 do in these assays?
Kir21 block: 0.34; KCNK3 block: inactive; hERG rescue: -9.6; KCNK9 inh: inactive; KCNQ1 pot: inactive; KCNQ1 inh: inactive

Results for Cc1cccc(CSC2=NCCN2S(=O)(=O)c2ccc(F)cc2)c1 ?
Kir21 block: -1.01; KCNK3 block: -8.87*; hERG rescue: -9.1; KCNK9 inh: inactive; KCNQ1 pot: inactive; KCNQ1 inh: inactive; KCNK3 confirm: 105.0*; KCNK3 noninduced: inactive

How did O=[N+]([O-])c1ccc(N2CCOCC2)cc1SCc1ccco1 do in these assays?
Kir21 block: -1.22; KCNK3 block: inactive; hERG rescue: -1.8; KCNK9 inh: inactive; KCNQ1 pot: inactive; KCNQ1 inh: inactive

How did CCOc1ccc(CCNC(=O)c2cc(=O)[nH]c3ccc(S(=O)(=O)N(CC)CC)cc23)cc1OCC do in these assays?
Kir21 block: 0.93; KCNK3 block: inactive; hERG rescue: -9.7; KCNK9 inh: inactive; KCNQ1 pot: inactive; KCNQ1 inh: inactive

How did Cc1ccc(OCc2cc(C(=O)N3CCCCCCC3)no2)cc1C do in these assays?
Kir21 block: 2.01; KCNK3 block: inactive; hERG rescue: -5.1; KCNK9 inh: inactive; KCNQ1 pot: inactive; KCNQ1 inh: inactive

How did CC(=O)NCCC(Cc1ccccc1)c1ccco1 (stereo not drawn) do in these assays?
Kir21 block: -0.19; KCNK3 block: inactive; hERG rescue: -0.9; KCNK9 inh: inactive; KCNQ1 pot: inactive; KCNQ1 inh: inactive

What do the screens show for `CCOC(=O)c1cc2occc2n1Cc1c(F)cccc1Cl`?
Kir21 block: -1.32; KCNK3 block: -9.76*; hERG rescue: -12.3; KCNK9 inh: inactive; KCNQ1 pot: inactive; KCNQ1 inh: inactive; KCNK3 confirm: 77.0*; KCNK3 noninduced: inactive

What do the screens show for `Cc1nc2nc(-c3ccc(Cl)cc3)cn2nc1C`?
Kir21 block: -1.06; KCNK3 block: inactive; hERG rescue: -3.1; KCNK9 inh: inactive; KCNQ1 pot: inactive; KCNQ1 inh: inactive

Results for Cc1ccc(-c2cc(-c3ccc(C)o3)nc(N)c2C#N)cc1 ?
Kir21 block: 0.79; KCNK3 block: -10.9*; hERG rescue: -10.8; KCNK9 inh: inactive; KCNQ1 pot: inactive; KCNQ1 inh: inactive; KCNK3 confirm: 101.3*; KCNK3 noninduced: inactive

How did CC(C)OC(=O)CC12CN(C)CC(CC(=O)OC(C)C)(CN(C)C1)C2=O do in these assays?
Kir21 block: 0.53; KCNK3 block: inactive; hERG rescue: -7.2; KCNK9 inh: inactive; KCNQ1 pot: inactive; KCNQ1 inh: inactive

How did Cc1ccccc1OCCNc1cc(N2CCN(CCO)CC2)ccc1[N+](=O)[O-] do in these assays?
Kir21 block: -3.04; KCNK3 block: inactive; hERG rescue: -20.2; KCNK9 inh: inactive; KCNQ1 pot: inactive; KCNQ1 inh: inactive

How did COc1ccc(NC2c3ccccc3C(=O)N2c2ccccn2)cc1Cl (stereo not drawn) do in these assays?
Kir21 block: 1.75; KCNK3 block: -10.7*; hERG rescue: -8.4; KCNK9 inh: -7.49*; KCNQ1 pot: inactive; KCNQ1 inh: inactive; KCNK3 confirm: 112.0*; KCNK3 noninduced: inactive

How did CC1CCN(c2ccccc2NC(=O)c2cc3ccccc3o2)CC1 do in these assays?
Kir21 block: -1.18; KCNK3 block: -9.74*; hERG rescue: -11.6; KCNK9 inh: inactive; KCNQ1 pot: inactive; KCNQ1 inh: inactive; KCNK3 confirm: 105.7*; KCNK3 noninduced: inactive

How did O=C(CCSc1nc(-c2ccco2)cc(C(F)(F)F)n1)N1CCCc2ccccc21 do in these assays?
Kir21 block: -1.51; KCNK3 block: -9.85*; hERG rescue: -6.3; KCNK9 inh: inactive; KCNQ1 pot: inactive; KCNQ1 inh: inactive; KCNK3 confirm: 99.7*; KCNK3 noninduced: inactive

How did Cc1cc(C(=O)NC2CC(C)(C)Cc3c2cnn3-c2ccc(F)cc2)no1 (stereo not drawn) do in these assays?
Kir21 block: 1.62; KCNK3 block: inactive; hERG rescue: -12.7; KCNK9 inh: inactive; KCNQ1 pot: inactive; KCNQ1 inh: inactive

Results for CCN(Cc1nc2cc(Cl)ccc2c(=O)[nH]1)C(=O)c1ccc(C)c(NC(=O)c2ccco2)c1 ?
KCNK3 block: inactive

Results for CCN(CC)C(=O)Oc1ccc(Br)cc1C(=O)Nc1ccc(F)cc1F ?
Kir21 block: -0.05; KCNK3 block: inactive; hERG rescue: -11.0; KCNK9 inh: inactive; KCNQ1 pot: inactive; KCNQ1 inh: inactive

How did CSc1cccc(CN2CCC(CO)(Cc3cccc(C(F)(F)F)c3)CC2)c1 do in these assays?
Kir21 block: -1.58; KCNK3 block: -11.1*; hERG rescue: -18.2; KCNK9 inh: inactive; KCNQ1 pot: inactive; KCNQ1 inh: inactive; KCNK3 confirm: 115.7*; KCNK3 noninduced: 0.148*

What do the screens show for `CCOc1cccc(C(=O)Nc2ccccc2OC(F)F)c1`?
Kir21 block: -2.18; KCNK3 block: inactive; hERG rescue: -4.8; KCNK9 inh: inactive; KCNQ1 pot: inactive; KCNQ1 inh: inactive

What do the screens show for `O=S(=O)(c1cccc(COc2c(Cl)cccc2Cl)c1)N1CCOCC1`?
Kir21 block: 0.1; KCNK3 block: -9.49*; hERG rescue: -5.8; KCNK9 inh: inactive; KCNQ1 pot: inactive; KCNQ1 inh: inactive; KCNK3 confirm: 120.3*; KCNK3 noninduced: inactive

How did CSc1ccccc1NC(=O)Nc1ccc(F)c(Cl)c1 do in these assays?
Kir21 block: 0.7; KCNK3 block: inactive; hERG rescue: -11.3; KCNK9 inh: inactive; KCNQ1 pot: inactive; KCNQ1 inh: inactive

How did C=CCn1c(SCC#N)nc2sc(CC)cc2c1=O do in these assays?
Kir21 block: -1.09; KCNK3 block: inactive; hERG rescue: -9.9; KCNK9 inh: inactive; KCNQ1 pot: inactive; KCNQ1 inh: inactive

How did Cc1c(C(=O)Nc2ccc(Cl)cc2)c2ccccn2c1CCc1ccncc1 do in these assays?
Kir21 block: -0.35; KCNK3 block: -9.67*; hERG rescue: -6.9; KCNK9 inh: inactive; KCNQ1 pot: inactive; KCNQ1 inh: inactive; KCNK3 confirm: 109.3*; KCNK3 noninduced: 0.14*

What do the screens show for `CC1CC(C)CN(C(=O)Cn2nnc(-c3ccc(Br)cc3)n2)C1` (stereo not drawn)?
Kir21 block: 3.11; KCNK3 block: inactive; hERG rescue: -2.3; KCNK9 inh: inactive; KCNQ1 pot: inactive; KCNQ1 inh: inactive

What do the screens show for `CCc1ccc(-c2cc(C)no2)cc1S(=O)(=O)NCc1ccccc1OC`?
Kir21 block: 0.84; KCNK3 block: -11.4*; hERG rescue: -9.7; KCNK9 inh: inactive; KCNQ1 pot: inactive; KCNQ1 inh: inactive; KCNK3 confirm: 97.7*; KCNK3 noninduced: inactive

Results for Cc1ccc(C)c(-c2cc(C(=O)Nc3cccnc3)c3ccccc3n2)c1 ?
Kir21 block: -0.5; KCNK3 block: -12*; hERG rescue: -9.2; KCNK9 inh: -8*; KCNQ1 pot: inactive; KCNQ1 inh: 6*; KCNK3 confirm: 124.7*; KCNK3 noninduced: 0.115*

How did C[C@H]1CN([C@@H](C)CO)C(=O)c2cc(NC(=O)NC3CCCCC3)ccc2O[C@H]1CN(C)C(=O)Nc1ccc(C(F)(F)F)cc1 do in these assays?
KCNK3 block: inactive

What do the screens show for `C=CS(=O)(=O)c1sc(Cl)c(N2CCOCC2)c1[N+](=O)[O-]`?
Kir21 block: -9.46*; KCNK3 block: -8.98*; hERG rescue: -0.7; KCNK9 inh: inactive; KCNQ1 pot: 11*; KCNQ1 inh: inactive; KCNK3 confirm: 125.3*; KCNK3 noninduced: 0.122*
